Data taken from ChEMBL document CHEMBL1817572, “New, potent, selective, and short-acting peptidic V1a receptor agonists” (J Med Chem, 2011).
Bridge positions count the residues as written; N and C are the ends. Square brackets hold non-standard residues; d marks the D form. Peptide text beside a SMILES is read from it. * marks the point of attachment. Ala(4-thiazolyl) = N[C@@H](Cc1cscn1)C(=O)O; Orn(iPr) = CC(C)NCCC[C@H](N)C(=O)O; 2Thi = N[C@@H](Cc1cccs1)C(=O)O; Orn = NCCC[C@H](N)C(=O)O; Dab = NCC[C@H](N)C(=O)O; Ac4c = NC1(C(=O)O)CCC1; NHiBu = CC(C)CN*

Assays:
[1] = target: Vasopressin V1a/V2 (Homo sapiens) (UniProt P30518+P37288); test: Selectivity ratio of EC50 for human vasopressin V2 receptor to EC50 for human vasopressin V1a receptor
Vasopressin V1a receptor = Vasopressin V1a receptor (Homo sapiens, UniProt P37288); test: Agonist activity at recombinant human vasopressin V1a receptor expressed in HEK293 cells by luciferase reporter gene assay; format: functional, cell-based; conditions: read-out: EC50
Vasopressin V1b receptor = target: T1, Vasopressin V1b receptor (Homo sapiens, UniProt P47901); test: Agonist activity at recombinant human vasopressin V1b receptor expressed in Flp-In-293 cells by luciferase reporter gene assay; format: functional, cell-based; conditions: read-out: EC50
T1 sequence (P47901 whole entry): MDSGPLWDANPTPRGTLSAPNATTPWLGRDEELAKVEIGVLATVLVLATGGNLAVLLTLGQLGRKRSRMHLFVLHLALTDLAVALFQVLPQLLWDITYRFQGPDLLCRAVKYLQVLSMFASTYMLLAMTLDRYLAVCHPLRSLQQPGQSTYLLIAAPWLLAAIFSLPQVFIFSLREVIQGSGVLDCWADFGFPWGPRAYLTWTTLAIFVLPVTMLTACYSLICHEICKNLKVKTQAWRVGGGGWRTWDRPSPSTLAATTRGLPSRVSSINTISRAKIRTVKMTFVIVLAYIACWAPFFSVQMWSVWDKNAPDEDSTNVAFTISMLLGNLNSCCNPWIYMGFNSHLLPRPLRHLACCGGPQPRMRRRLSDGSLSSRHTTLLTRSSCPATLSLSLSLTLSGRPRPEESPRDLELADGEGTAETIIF
In short: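 Reporter gene assays in HEK293 cells transiently cotransfected with V1a (human or rat) or human V2 receptor vector plus NFAT-luciferase (V1a) or CRE-luciferase (V2) reporter; V1b in Flp-In-293 stably expressing receptor, OT in CHO-K1 stably expressing receptor, both transiently transfected with NFAT-luciferase. Two days post-transfection, peptides added for 5 h at 37 °C, lysis with luciferin, luminescence read.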

Vasopressin V2 receptor [2] = target: T2, Vasopressin V2 receptor (Homo sapiens, UniProt P30518); test: Agonist activity at recombinant human vasopressin V2 receptor expressed in HEK293 cells by luciferase reporter gene assay; format: functional, cell-based; conditions: read-out: EC50
Oxytocin receptor = target: T3, Oxytocin receptor (Homo sapiens, UniProt P30559); test: Agonist activity at human OT receptor expressed in CHO-K1 cells by luciferase reporter gene assay; format: functional, cell-based
T3 sequence (P30559 whole entry): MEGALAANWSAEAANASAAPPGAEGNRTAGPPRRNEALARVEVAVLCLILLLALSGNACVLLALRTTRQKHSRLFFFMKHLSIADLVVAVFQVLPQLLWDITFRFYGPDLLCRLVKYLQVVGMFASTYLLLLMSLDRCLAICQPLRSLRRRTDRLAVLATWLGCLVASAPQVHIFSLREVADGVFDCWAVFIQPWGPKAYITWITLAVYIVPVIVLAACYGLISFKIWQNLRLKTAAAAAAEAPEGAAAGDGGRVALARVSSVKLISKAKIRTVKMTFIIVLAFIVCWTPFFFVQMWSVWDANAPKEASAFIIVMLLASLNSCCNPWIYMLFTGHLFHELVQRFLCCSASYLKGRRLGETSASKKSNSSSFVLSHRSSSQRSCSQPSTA

Homo sapiens [3] = organism: Homo sapiens; test: Selectivity ratio of EC50 for human vasopressin V1b receptor to EC50 for human vasopressin V1a receptor
Homo sapiens [4] = organism: Homo sapiens; test: Selectivity ratio of EC50 for human oxytocin receptor to EC50 for human vasopressin V1a receptor
Vasopressin V2 receptor [5] = target: T2, Vasopressin V2 receptor; test: Partial agonist activity at recombinant human vasopressin V2 receptor expressed in HEK293 cells by luciferase reporter gene assay; format: functional, cell-based
In short: (§1)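 Same luciferase reporter systems (OT in stable CHO-K1, V1b in stable Flp-In-293, each with transient NFAT-luciferase; V1a in HEK293 with NFAT-luciferase, V2 in HEK293 with CRE-luciferase). Peptides added for 5 h at 37 °C two days post-transfection, luminescence read. Partial agonism means efficacy <70%.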

[6] = target: T4, Oxytocin receptor (Homo sapiens) (UniProt P30559); test: Partial agonist activity at human OT receptor expressed in CHO-K1 cells by luciferase reporter gene assay; format: functional, cell-based; in short: as §1
T4 sequence (whole entry): T3 sequence (P30559 whole entry)

T2 sequence (P30518 whole entry): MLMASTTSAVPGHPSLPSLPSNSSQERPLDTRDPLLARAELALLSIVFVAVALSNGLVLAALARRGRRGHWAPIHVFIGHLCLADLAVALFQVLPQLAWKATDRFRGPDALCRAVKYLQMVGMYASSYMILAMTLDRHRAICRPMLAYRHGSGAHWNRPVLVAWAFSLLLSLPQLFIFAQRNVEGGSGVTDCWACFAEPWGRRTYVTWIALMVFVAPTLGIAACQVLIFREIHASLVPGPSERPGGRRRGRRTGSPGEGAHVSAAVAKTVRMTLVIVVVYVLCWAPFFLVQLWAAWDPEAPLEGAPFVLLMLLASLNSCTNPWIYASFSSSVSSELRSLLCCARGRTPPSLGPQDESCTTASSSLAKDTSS
Sequence of Vasopressin V1a/V2 (Homo sapiens) (P30518 whole entry, looked up): as the sequence (P30518 whole entry) above
Sequence of Vasopressin V1a/V2 (Homo sapiens) (P37288 whole entry, looked up): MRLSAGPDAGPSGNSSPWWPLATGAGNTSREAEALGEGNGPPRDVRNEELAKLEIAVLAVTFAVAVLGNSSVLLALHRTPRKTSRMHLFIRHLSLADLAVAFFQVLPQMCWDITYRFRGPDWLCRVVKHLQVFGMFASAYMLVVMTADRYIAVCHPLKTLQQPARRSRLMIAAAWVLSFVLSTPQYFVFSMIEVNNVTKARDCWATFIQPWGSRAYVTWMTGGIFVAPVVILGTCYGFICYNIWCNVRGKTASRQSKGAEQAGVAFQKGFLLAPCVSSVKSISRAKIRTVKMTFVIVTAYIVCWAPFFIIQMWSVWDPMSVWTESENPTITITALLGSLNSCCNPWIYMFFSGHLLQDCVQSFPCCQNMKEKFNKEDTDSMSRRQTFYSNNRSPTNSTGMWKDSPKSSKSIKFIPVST
Sequence of Vasopressin V1a receptor (P37288 whole entry): as the sequence (P37288 whole entry, looked up) above

| Ratio EC50 [1] | EC50 (Vasopressin V1a receptor) | EC50 (Vasopressin V1b receptor) | EC50 (Vasopressin V2 receptor [2]) | EC50 (Oxytocin receptor; read-out: EC50) | Ratio EC50 (Homo sapiens [3]) | Ratio EC50 (Homo sapiens [4]) | Efficacy (Vasopressin V2 receptor [5]) | Efficacy [6] | EC50 (Oxytocin receptor; cho-k1, read-out: EC50) | EC50 (Oxytocin receptor; read-out: pEC50 (converted)) | Compound |
| --- | --- | --- | --- | --- | --- | --- | --- | --- | --- | --- | --- |
| 2600 | 1.4 nM | 250 nM | 3700 nM | 110 nM | 170 | 78 | < 70% | < 70% |  |  | CC[C@H](C)[C@@H]1NC(=O)[C@H](Cc2ccccc2)NC(=O)[C@@H](N)CSSC[C@@H](C(=O)N2CCC[C@H]2C(=O)N[C@@H](CCCNC(C)C)C(=O)NCC(N)=O)NC(=O)[C@H](CC(N)=O)NC(=O)[C@H](CC(N)=O)NC1=O (H-CFINNCP[Orn(iPr)]G-NH2; disulfide 1-6) |
| 220 | 0.54 nM | 150 nM | 120 nM | 29 nM | 270 | 53 |  | < 70% |  |  | CC[C@H](C)[C@@H]1NC(=O)[C@H](Cc2cccs2)NC(=O)[C@@H](N)CSSC[C@@H](C(=O)N2CCC[C@H]2C(=O)N[C@@H](CCN)C(=O)NCC(N)=O)NC(=O)[C@H](CC(N)=O)NC(=O)[C@H](CCC(N)=O)NC1=O (H-C[2Thi]IQNCP[Dab]G-NH2; disulfide 1-6) |
| 66 | 39 nM | 97 nM | 2600 nM |  | 2.4 | > 250 | < 70% |  | > 10000 nM | > 10000 nM | CCNC(=O)CC[C@@H]1NC(=O)[C@H]([C@@H](C)CC)NC(=O)[C@H](Cc2ccccc2)NC(=O)[C@@H](N)CSSC[C@@H](C(=O)N2CCC[C@H]2C(=O)N[C@@H](CCCN)C(=O)NCC(N)=O)NC(=O)[C@H](CC(N)=O)NC1=O (H-CFIE(NHEt)NCP[Orn]G-NH2; disulfide 1-6) |
| 130 | 19 nM | 430 nM | 2500 nM | 1200 nM | 22 | 63 | < 70% | < 70% |  |  | CC[C@H](C)[C@@H]1NC(=O)[C@H](Cc2cscn2)NC(=O)[C@@H](N)CSSC[C@@H](C(=O)N2CCC[C@H]2C(=O)N[C@@H](CCN)C(=O)NCC(N)=O)NC(=O)[C@H](CC(N)=O)NC(=O)[C@H](CCC(N)=O)NC1=O (H-C[Ala(4-thiazolyl)]IQNCP[Dab]G-NH2; disulfide 1-6) |
| 400 | 0.94 nM | 64 nM | 380 nM | 180 nM | 68 | 190 |  | < 70% |  | > 10000 nM | CC[C@H](C)[C@@H]1NC(=O)C2(CCC2)NC(=O)[C@@H](N)CSSC[C@@H](C(=O)N2CCC[C@H]2C(=O)N[C@@H](CCN)C(=O)NCC(N)=O)NC(=O)[C@H](CC(N)=O)NC(=O)[C@H](CCC(N)=O)NC1=O (H-C[Ac4c]IQNCP[Dab]G-NH2; disulfide 1-6) |
| 1300 | 3.9 nM | 8.7 nM | 5300 nM |  | 2.2 | > 2500 | < 70% |  | > 10000 nM | > 10000 nM | CC[C@H](C)[C@@H]1NC(=O)[C@H](Cc2ccccc2)NC(=O)[C@@H](N)CSSC[C@@H](C(=O)N2CCC[C@H]2C(=O)N[C@@H](CCN)C(=O)NCC(N)=O)NC(=O)[C@H](CC(N)=O)NC(=O)[C@H](CC(=O)NC)NC1=O (H-CFID(NHMe)NCP[Dab]G-NH2; disulfide 1-6) |
| 140 | 21 nM | 150 nM | 3000 nM |  | 7.1 | > 470 | < 70% |  | > 10000 nM | > 10000 nM | CC[C@H](C)[C@@H]1NC(=O)[C@H](Cc2ccccc2)NC(=O)[C@@H](N)CSSC[C@@H](C(=O)N2CCC[C@H]2C(=O)N[C@@H](CCCN)C(=O)NCC(N)=O)NC(=O)[C@H](CC(N)=O)NC(=O)[C@H](CCC(=O)NCC(C)C)NC1=O (H-CFIE(NHiBu)NCP[Orn]G-NH2; disulfide 1-6) |
